In ChEMBL document CHEMBL5126610, “Beyond Retigabine: Design, Synthesis, and Pharmacological Characterization of a Potent and Chemically Stable Neuronal Kv7 Channel Activator with Anticonvulsant Activity” (J Med Chem, 2022):
The source made the active and inactive calls. The rule behind the calls is not given here.

Key:
[1] = Photo stability of compound in saline at 10 uM irradiated with UV for 3 hrs by HPLC analysis; type: physicochemical; details: buffer
Procedure, shortened: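 Compounds in DMSO diluted into buffered aqueous solution pH 7.4 to a final 10 µM. Irradiated in 1 cm quartz cells by a 150 W UV lamp at 20 cm for 3 h; dark controls held at 37 °C. Aliquots analysed by UHPLC on C18 with TFA water/ACN gradient: 220 nm for loss of parent, 550 nm for phenazine/phenazinium dimers.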

Mus musculus [2] = experiment: Anticonvulsant activity in PTZ induced C57BL/6 mouse acute seizure model assessed as seizure score at 3 mg/kg, ip pretreated for 30 mins followed by PTZ injection and measured upto 30 mins by Liittjohann's scale analysis; type: functional; details: time 60 min, 1 h
Procedure, shortened: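 Male C57Bl/6 mice given drug i.p. in saline with 2% Tween-20 and 2% PEG-400 (0.01 mL/g), 30 min before PTZ 100 mg/kg s.c. Observed in Plexiglass boxes for 30 min. Maximal severity scored on the revised Lüttjohann 9-point scale (0–8), latency to maximal seizure recorded. One-way ANOVA with Tukey.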

[3] = target: T1, Voltage-gated potassium channel, KQT; KCNQ2(Kv7.2)/KCNQ3(Kv7.3) (Homo sapiens) (UniProt O43526+O43525); experiment: Activation of Kv7.2/Kv7.3 channel (unknown origin) expressed in CHO cells assessed as slope of fluorescent signal at 10 uM by FluxOR fluorescent dye based assay; type: cell-based; details: filed as activator
Procedure, shortened: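 CHO clone stably expressing Kv7.2/Kv7.3 (PiggyBac, puromycin 4 µg/mL), seeded 1.6 × 10^4 cells/well on poly-D-lysine, assayed 24 h later. FluxOR II thallium flux, wash method, ex 485/em 520 nm. Tl+ stimulus buffer added after 5 s, read every 1 s for 50 s. Initial slope taken from 5–15 s. Vehicle 0.1% DMSO, 10 µM retigabine reference; only runs with Z' > 0.5 kept; ≥3 experiments.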

[4] = target: T1, Voltage-gated potassium channel, KQT; KCNQ2(Kv7.2)/KCNQ3(Kv7.3) (Homo sapiens); experiment: Activation of Kv7.2/Kv7.3 channel (unknown origin) expressed in CHO cells at -80 mV measured after 24 hrs by whole cell patch clamp based electrophysiological method; details: filed as activator
[5] = target: T1, Voltage-gated potassium channel, KQT; KCNQ2(Kv7.2)/KCNQ3(Kv7.3) (Homo sapiens); experiment: Activation of Kv7.2/Kv7.3 channel (unknown origin) expressed in CHO cells assessed as half activation potential measured after 24 hrs by whole cell patch clamp based electrophysiological method; details: filed as activator
[6] = Toxicity in PTZ induced C57BL/6 mouse acute seizure model assessed as in mortality at 0.3 mg/kg, ip; type: organism-based; details: in vivo
Procedure, shortened: (§1)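 Male C57Bl/6 mice were pretreated i.p. with drug in saline containing 2% Tween-20 and 2% PEG-400, 30 min before PTZ (100 mg/kg s.c.). Vehicle controls received the vehicle alone. Survival was recorded as animals alive at the end of the 60 min observation period after PTZ and expressed as percent (surviving/total) per group.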

[7] = Toxicity in PTZ induced C57BL/6 mouse acute seizure model assessed as mortality at 1 mg/kg, ip; type: organism-based; details: in vivo; procedure, shortened: as §1
Mus musculus [8] = experiment: Anticonvulsant activity in PTZ induced C57BL/6 mouse acute seizure model assessed as seizure score at 0.3 mg/kg, ip pretreated for 30 mins followed by PTZ injection and measured upto 30 mins by Liittjohann's scale analysis; type: functional; details: time 60 min, 1 h
Procedure, shortened: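 Male C57Bl/6 mice, drug in saline with 2% Tween-20 and 2% PEG-400, given i.p. at 0.01 mL/g 30 min before PTZ (100 mg/kg s.c. in saline). Animals watched in clear boxes for 30 min. Maximal severity was scored on the revised Lüttjohann 9-point scale (0 whisker trembling to 8 wild jumping). Group mean reported.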

[9] = target: T1, Voltage-gated potassium channel, KQT; KCNQ2(Kv7.2)/KCNQ3(Kv7.3) (Homo sapiens); experiment: Activation of Kv7.2/Kv7.3 channel (unknown origin) expressed in CHO cells assessed as leftward shift change in half activation potential at 1 uM measured after 24 hrs by whole cell patch clamp based electrophysiological method; details: filed as activator

## CC(C)(C)CC(=O)Nc1ccc(NCc2ccc(C(F)(F)F)cc2)cc1N1CCCC1
[1]
  Stability: Unstable

## CCCCCCCC(=O)Nc1ccc(NCc2ccc(C(F)(F)F)cc2)cc1N
[1]
  Stability: Stable

## O=C1c2ccccc2C(Cc2ccncc2)(Cc2ccncc2)c2ccccc21
Mus musculus [2]
  Activity: 7.3

## CC(C)(C)CC(=O)Nc1ccc(NCc2c(F)cccc2F)cc1N
[1]
  Stability: Stable

## CCCCCCC(=O)Nc1ccc(CCc2ccc(C(F)(F)F)cc2)cc1N
[3]
  Activity: 0.0087

## CCCCCCC(=O)Nc1ccc(NCc2ccc(C(F)(F)F)cc2)cc1N
[1]
  Stability: Stable

## CCCCCCC(=O)Nc1ccc(NCc2ccccc2F)cc1N
[1]
  Stability: Stable

## CCCCCCC(=O)Nc1ccc(NCc2ccccc2)cc1N
[1]
  Stability: Stable

## Nc1cc(NCc2ccc(C(F)(F)F)cc2)ccc1NC(=O)CCC1CCCCC1
[1]
  Stability: Stable

## CC(C)(C)CC(=O)Nc1ccc(NCc2ccc(C(F)(F)F)cc2)cc1N
[1]
  Stability: Stable

## CC(C)(C)CC(=O)Nc1ccc(NCc2ccc(C(F)(F)F)cc2)cc1N1CCCCC1
[1]
  Stability: Unstable

## CC(C)(C)CC(=O)Nc1ccc(NCc2ccc(C(F)(F)F)cc2)c(F)c1N
[4]
  Activity: Active
[5]
  V1/2: -30.2 mV
[6]
  Activity: 87%
[7]
  Activity: 100%
Mus musculus [8]
  Activity: 6

## CCOC(=O)Nc1ccc(NCc2ccc(C(F)(F)F)cc2)c(F)c1N
[9]
  delta(V1/2): 40 mV
[4]
  Activity: Active

## CCOC(=O)Nc1ccc(NCc2ccc(F)cc2)cc1N
[4]
  Activity: Active
